Tests used:
[1] = Inhibition of bacterial VIM-1 (unknown origin) expressed in Escherichia coli EXPRESS BL21(DE3) assessed as inhibition constant by measuring rate of substrate hydrolysis by UV-visible spectrophotometry; design: species or system Bacteria
Summary of the method: (§1)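 Reporter-substrate assay with purified MBL (1–70 nM final) in 50 mM HEPES pH 7.5 at 30 °C. […] Inhibitor 0.5–1000 μM final. Ki derived from the v0/vi vs [I] slope assuming competitive inhibition, or from a Dixon plot. Ki given when inhibition >70%, otherwise % inhibition at 100 μM. Triplicate.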

[2] = Inhibition of bacterial VIM-2 (unknown origin) expressed in Escherichia coli EXPRESS BL21(DE3) assessed as inhibition constant by measuring rate of substrate hydrolysis by UV-visible spectrophotometry; design: species or system Bacteria; summary of the method: as §1
[3] = Inhibition of bacterial VIM-4 (unknown origin) expressed in Escherichia coli EXPRESS BL21(DE3) assessed as inhibition constant by measuring rate of substrate hydrolysis by UV-visible spectrophotometry; design: species or system Bacteria; summary of the method: as §1
[4] = Inhibition of bacterial NDM-1 (unknown origin) expressed in Escherichia coli EXPRESS BL21(DE3) assessed as inhibition constant by measuring rate of substrate hydrolysis by UV-visible spectrophotometry; design: species or system Bacteria; summary of the method: as §1
Bacteria [5] = test: Inhibition of bacterial IMP-1 (unknown origin) expressed in Escherichia coli EXPRESS BL21(DE3) assessed as inhibition constant by measuring rate of substrate hydrolysis at 100 uM by UV-visible spectrophotometry relative to control; summary of the method: as §1
Klebsiella pneumoniae [6] = test: Antimicrobial activity against blaVIM-1-producing multidrug-resistant Klebsiella pneumoniae K47-25 clinical isolate assessed as meropenem MIC at 32 ug/ml by broth microdilution method (reference value: […] ug/ml); format: functional; details: dose 32 µg/ml
Summary of the method: (§2)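 Inoculum was 5×10^4 CFU/well. Each inhibitor was present at a fixed 32 μg/mL, and MICs were also taken without inhibitor.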

Klebsiella pneumoniae [7] = test: Antimicrobial activity against blaVIM-4-producing multidrug-resistant Klebsiella pneumoniae VA-416/02 clinical isolate assessed as meropenem MIC at 32 ug/ml by broth microdilution method (reference value: […] ug/ml); format: functional; details: dose 32 µg/ml; summary of the method: as §2
Pseudomonas aeruginosa = test: Antimicrobial activity against blaVIM-2-producing multidrug-resistant Pseudomonas aeruginosa VA-182/00 clinical isolate assessed as meropenem MIC at 32 ug/ml by broth microdilution method (reference value: 128 ug/ml); format: functional; details: dose 32 µg/ml; summary of the method: as §2
Escherichia coli = test: Antimicrobial activity against blaNDM-1-producing multidrug-resistant Escherichia coli SI-004 clinical isolate assessed as meropenem MIC at 32 ug/ml by broth microdilution method (reference value: 64 ug/ml)
Bacteria [8] = test: Inhibition of bacterial VIM-1 (unknown origin) expressed in Escherichia coli EXPRESS BL21(DE3) assessed as inhibition constant by measuring rate of substrate hydrolysis at 100 uM by UV-visible spectrophotometry relative to control; summary of the method: as §1
Bacteria [9] = test: Inhibition of bacterial VIM-2 (unknown origin) expressed in Escherichia coli EXPRESS BL21(DE3) assessed as inhibition constant by measuring rate of substrate hydrolysis at 100 uM by UV-visible spectrophotometry relative to control; summary of the method: as §1
Bacteria [10] = test: Inhibition of bacterial VIM-4 (unknown origin) expressed in Escherichia coli EXPRESS BL21(DE3) assessed as inhibition constant by measuring rate of substrate hydrolysis at 100 uM by UV-visible spectrophotometry relative to control; summary of the method: as §1
Bacteria [11] = test: Inhibition of bacterial NDM-1 (unknown origin) expressed in Escherichia coli EXPRESS BL21(DE3) assessed as inhibition constant by measuring rate of substrate hydrolysis at 100 uM by UV-visible spectrophotometry relative to control; summary of the method: as §1

SMILES	Ki [1]	Ki [2]	Ki [3]	Ki [4]	inhibition (Bacteria [5])	MIC (Klebsiella pneumoniae [6])	MIC (Klebsiella pneumoniae [7])	MIC (Pseudomonas aeruginosa)	MIC (Escherichia coli)	inhibition (Bacteria [8])	inhibition (Bacteria [9])	inhibition (Bacteria [10])	inhibition (Bacteria [11])
O=C(O)[C@H](CCCn1c(-c2ccccc2)n[nH]c1=S)N(Cc1cccnc1)Cc1c[nH]cn1	5.2 µM	1.8 µM	1.7 µM	34.8 µM	< 30%	4 mg/L	1 mg/L	128 mg/L	64 mg/L				
O=C(O)[C@H](CCCn1c(C2CCCCC2)n[nH]c1=S)N(Cc1c[nH]cn1)Cc1c[nH]cn1	0.28 µM	0.11 µM	0.09 µM	0.0035 µM	48%	0.06 mg/L	0.12 mg/L	8 mg/L	0.06 mg/L				
O=C(O)[C@H](CCCn1c(-c2ccccc2)n[nH]c1=S)NCc1cscn1					47%					55%	< 30%	43%	< 30%
O=C(O)[C@H](CCCn1c(-c2ccccc2)n[nH]c1=S)N(Cc1ccccc1)Cc1ccccc1					< 30%	2 mg/L	4 mg/L	128 mg/L	64 mg/L	38%	63%	64%	32%
O=C(O)[C@H](CCCn1c(-c2cccc(-c3ccccc3)c2)n[nH]c1=S)N(Cc1c[nH]cn1)Cc1c[nH]cn1	0.13 µM	0.09 µM	0.07 µM	0.013 µM	69%	0.03 mg/L	0.03 mg/L	8 mg/L	0.06 mg/L				
O=C(O)[C@H](CCCn1c(-c2ccccc2)n[nH]c1=S)N(Cc1cn[nH]c1)Cc1cn[nH]c1	3.7 µM	2.5 µM	0.29 µM		< 30%	2 mg/L	1 mg/L	128 mg/L	64 mg/L				< 30%
O=C(O)[C@H](CCCn1c(-c2ccccc2)n[nH]c1=S)N(Cc1c[nH]cn1)Cc1ncc[nH]1	0.45 µM	3.3 µM	0.35 µM	2.7 µM	49%	0.06 mg/L	0.06 mg/L	8 mg/L	0.06 mg/L				
CC(C)(C)OC(=O)NCCCCn1c(-c2ccccc2)n[nH]c1=S	0.75 µM		3.1 µM		< 30%						53%		42%
Cn1cncc1CN(Cc1c[nH]cn1)[C@@H](CCCn1c(-c2ccccc2)n[nH]c1=S)C(=O)O	4.4 µM	3.2 µM	3.8 µM		50%	2 mg/L	4 mg/L	128 mg/L	32 mg/L				66%
O=C(O)[C@H](CCCn1c(-c2ccccc2)n[nH]c1=S)N(Cc1cnccn1)Cc1cnccn1	2.5 µM	1.2 µM	0.63 µM	17.9 µM	51%	4 mg/L	2 mg/L	128 mg/L	32 mg/L				
O=C(O)[C@H](CCCn1c(-c2ccccc2)n[nH]c1=S)NCc1ccccc1					< 30%						< 30%	< 30%	< 30%
O=C(O)[C@H](CCCn1c(-c2ccccc2)n[nH]c1=S)N(Cc1ccccc1)Cc1c[nH]cn1	4.1 µM	2.1 µM	1 µM		45%	2 mg/L	2 mg/L	128 mg/L	32 mg/L				60%
O=C(O)[C@H](CCCn1c(-c2ccccc2)n[nH]c1=S)N(Cc1cnccn1)Cc1c[nH]cn1	3.3 µM	2.4 µM	1.9 µM	0.89 µM	43%	4 mg/L	1 mg/L	128 mg/L	8 mg/L				
O=C(O)[C@H](CCCn1c(-c2ccccc2)n[nH]c1=S)NCc1c[nH]c2ccccc12					< 30%						< 30%	< 30%	< 30%
O=C(O)[C@H](CCCn1c(Cc2ccccc2)n[nH]c1=S)N(Cc1c[nH]cn1)Cc1c[nH]cn1	0.12 µM	0.41 µM	0.12 µM	0.09 µM	54%	0.03 mg/L	0.03 mg/L	8 mg/L	0.06 mg/L				
O=C(O)[C@H](CCCn1c(-c2ccccc2)n[nH]c1=S)N(Cc1cn[nH]c1)Cc1c[nH]cn1	4.6 µM		2 µM		34%						53%		37%

SMILES	Ki [1]	Ki [2]	Ki [3]	Ki [4]	inhibition (Bacteria [5])	MIC (Klebsiella pneumoniae [6])	MIC (Klebsiella pneumoniae [7])	MIC (Pseudomonas aeruginosa)	MIC (Escherichia coli)	inhibition (Bacteria [8])	inhibition (Bacteria [9])	inhibition (Bacteria [10])	inhibition (Bacteria [11])
O=C(O)[C@H](CCCn1c(-c2ccccc2)n[nH]c1=S)N(Cc1c[nH]cn1)Cc1cncs1	2.5 µM	1.1 µM	0.77 µM	13.1 µM	39%	1 mg/L	2 mg/L	128 mg/L	32 mg/L				
O=C(O)[C@H](CCCn1c(-c2ccccc2)n[nH]c1=S)NCc1cc[nH]c1	5 µM				< 30%						< 30%	32%	< 30%
Cc1ccc(C(C)N[C@@H](CCCn2c(-c3ccccc3)n[nH]c2=S)C(=O)O)cc1 (some centres not stated)	10.8 µM				< 30%						36%	< 30%	< 30%
O=C(O)[C@H](CCCn1c(-c2ccccc2)n[nH]c1=S)N(Cc1cscn1)Cc1cscn1	2.4 µM	2.5 µM	2 µM	6.5 µM	48%	1 mg/L	1 mg/L	128 mg/L	32 mg/L				
COc1cccc(CN(Cc2cccc(OC)c2OC)[C@@H](CCCn2c(-c3ccccc3)n[nH]c2=S)C(=O)O)c1OC	2 µM	0.76 µM	0.36 µM		< 30%	2 mg/L	4 mg/L	128 mg/L	64 mg/L				43%
O=C(O)[C@H](CCCn1c(-c2ccccc2)n[nH]c1=S)NCc1cncs1			3.4 µM		< 30%					60%	58%		< 30%
Cc1[nH]cnc1CN[C@@H](CCCn1c(-c2ccccc2)n[nH]c1=S)C(=O)O					< 30%					51%	< 30%	< 30%	< 30%
O=C(O)[C@H](CCCn1c(-c2ccccc2)n[nH]c1=S)NCc1cccnc1					< 30%					48%	47%	< 30%	< 30%
O=C(O)[C@H](CCCn1c(-c2ccccc2)n[nH]c1=S)N(Cc1ncc[nH]1)Cc1ncc[nH]1	0.69 µM	0.9 µM	0.66 µM	0.02 µM	61%								
S=c1[nH]nc(-c2ccccc2)n1CCCCN(Cc1c[nH]cn1)Cc1c[nH]cn1	0.85 µM	1.5 µM	0.9 µM	9.2 µM	34%	4 mg/L	1 mg/L	128 mg/L	32 mg/L				
O=C(O)[C@H](CCCn1c(-c2ccccc2)n[nH]c1=S)N(Cc1c[nH]cn1)Cc1cscn1	0.82 µM	0.35 µM	0.35 µM	0.03 µM	59%	0.12 mg/L	0.06 mg/L	16 mg/L	4 mg/L				
Cn1cncc1CN[C@@H](CCCn1c(-c2ccccc2)n[nH]c1=S)C(=O)O	9.5 µM				< 30%						47%	< 30%	38%
O=C(O)[C@H](CCCn1c(-c2ccccc2)n[nH]c1=S)NCc1cccc(O)c1O	8.1 µM		4.2 µM		32%						57%		37%
O=C(O)[C@H](CCCCn1c(-c2ccccc2)n[nH]c1=S)NCc1c[nH]cn1	1.8 µM			4 µM	44%						39%	< 30%	
O=C(O)[C@H](CCCn1c(-c2ccccc2)n[nH]c1=S)NCc1ccccn1				2 µM	34%					< 30%	44%	< 30%	
